Measurements from ChEMBL document CHEMBL4049443, “Discovery of 2-[[2-Ethyl-6-[4-[2-(3-hydroxyazetidin-1-yl)-2-oxoethyl]piperazin-1-yl]-8-methylimidazo[1,2-a]pyridin-3-yl]methylamino]-4-(4-fluorophenyl)thiazole-5-carbonitrile (GLPG1690), a First-in-Class Autotaxin Inhibitor Undergoing Clinical Evaluation for the Treatment of Idiopathic Pulmonary …” (J Med Chem, 2017).
Calls of active or inactive are those of the source. The rule behind the calls is not given here.

Legend:
[1] = Cmax in C57BL/6Rj mouse at 30 mg/kg administered as single dose via oral gavage up to 24 hrs by LC-MS/MS analysis; assay type: ADME, organism-based; design: dose 30 mg/kg, route oral; settings: in vivo
Summary of the method: (§1)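 Female C57BL/6Rj mice, 4−5 weeks old, fasted, given one oral gavage in PEG 200/MC 0.5% (25/75 v/v) at 0.3, 1 or 3 mg/mL. Intracardiac blood under isoflurane at 1, 3, 6 and 24 h into Li-heparin; n = 3 per time point. Methanol precipitation, LC−MS/MS against an eight-level calibration curve (LLOQ 4 ng/mL).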

Mus musculus [2] = test: Dose normalized AUC (0 to 24 hrs) in C57BL/6Rj mouse at 10 mg/kg administered as single dose via oral gavage by LC-MS/MS analysis; assay type: ADME, organism-based; settings: in vivo; summary of the method: as §1
[3] = Tmax in C57BL/6Rj mouse at 3 mg/kg administered as single dose via oral gavage up to 24 hrs by LC-MS/MS analysis; assay type: ADME, organism-based; settings: in vivo; summary of the method: as §1
Mus musculus [4] = test: Anti-fibrotic activity in BML-induced pulmonary fibrosis C57BL/6 mouse model assessed as lung weight at 10 to 30 mg/kg, po administered bid with 7.5 hrs interval between 2 doses for 21 days relative to control; assay type: functional, organism-based
Autotaxin [5] = target: Autotaxin (Rattus norvegicus, UniProt Q64610); test: Inhibition of ATX in rat plasma assessed as reduction in LPA 18:2 production after 2 hrs by LC-MS/MS analysis
[6] = AUC (0 to 24 hrs) in C57BL/6Rj mouse at 10 mg/kg administered as single dose via oral gavage by LC-MS/MS analysis; assay type: ADME, organism-based; design: dose 10 mg/kg, time < 24 hr, route oral; settings: in vivo; summary of the method: as §1
[7] = Oral bioavailability in mouse at 5 mg/kg; assay type: ADME, organism-based; settings: in vivo
[8] = Protein binding to rat plasma; assay type: ADME, cell-free; settings: read-out: PPB
[9] = Plasma concentration in C57BL/6Rj mouse at 3 mg/kg administered as single dose via oral gavage after 24 hrs by LC-MS/MS analysis; assay type: ADME, organism-based; summary of the method: as §1
[10] = Cmax in C57BL/6Rj mouse at 10 mg/kg administered as single dose via oral gavage up to 24 hrs by LC-MS/MS analysis; assay type: ADME, organism-based; design: dose 10 mg/kg, route oral; settings: in vivo; summary of the method: as §1
Mus musculus [11] = test: Dose normalized Cmax in C57BL/6Rj mouse at 30 mg/kg administered as single dose via oral gavage up to 24 hrs by LC-MS/MS analysis; assay type: ADME, organism-based; settings: in vivo; summary of the method: as §1
Mus musculus [12] = test: In vivo inhibition of ATX in C57BL/6Rj mouse assessed as time for maximum reduction in LPA 18:2 at 3 mg/kg administered as single dose via oral gavage by LC-MS/MS analysis; assay type: functional
Summary of the method: (§2)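 Same single-gavage mouse study (female C57BL/6Rj, PEG 200/MC 0.5% vehicle, n = 3, bled predose and at 1, 3, 6, 24 h); vehicle control group. Plasma (10 μL) precipitated with methanol containing LPA 17:0 internal standard. LPA 18:2 read by LC−MS/MS as peak-area ratio to LPA 17:0. % reduction = 100 − (LPA at time t / mean vehicle LPA at time t × 100).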

[13] = Plasma concentration C57BL/6Rj mouse at 10 mg/kg administered as single dose via oral gavage after 24 hrs by LC-MS/MS analysis; assay type: ADME, organism-based; summary of the method: as §1
Mus musculus [14] = test: Anti-fibrotic activity in BML-induced pulmonary fibrosis C57BL/6 mouse model assessed as reduction in fibrosis with damage of pulmonary structure at 10 to 30 mg/kg, po administered bid with 7.5 hrs interval between 2 doses for 21 days relative to control; assay type: functional, organism-based
Summary of the method: (§3)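 Male C57Bl/6 mice, 11 weeks at delivery, anesthetized and given intranasal bleomycin 30 μg/50 μL; PBS controls. Oral dosing twice daily, 7.5 h apart, 10 mL/kg, from challenge day for 21 days: test agent in PEG 200/0.5% MC, pirfenidone in 0.5% CMC, vehicle controls; 14−24 mice per group. Lungs stained by Mallory method, scored 1–5 (Matsuse-modified Ashcroft) as mean of 10 low-power fields; group median, Mann−Whitney.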

Mus musculus [15] = test: Dose normalized Cmax in C57BL/6Rj mouse at 3 mg/kg administered as single dose via oral gavage up to 24 hrs by LC-MS/MS analysis; assay type: ADME, organism-based; settings: in vivo; summary of the method: as §1
[16] = Apparent elimination half life in C57BL/6Rj mouse at 3 mg/kg administered as single dose via oral gavage up to 24 hrs by LC-MS/MS analysis; assay type: ADME, organism-based; settings: in vivo, read-out: betat1/2(app) (converted); summary of the method: as §1
Mus musculus [17] = test: In vivo inhibition of ATX in C57BL/6Rj mouse assessed as reduction in LPA 18:2 level in plasma at 30 mg/kg administered as single dose via oral gavage by LC-MS/MS analysis; assay type: functional; summary of the method: as §2
[18] = Protein binding to human plasma; assay type: ADME, cell-free; settings: read-out: PPB
Autotaxin [19] = target: Autotaxin (Mus musculus, UniProt Q9R1E6); test: Inhibition of ATX in mouse plasma assessed as reduction in LPA 18:2 production after 2 hrs by LC-MS/MS analysis
Mus musculus [20] = test: Anti-fibrotic activity in BML-induced pulmonary fibrosis C57BL/6 mouse model assessed as reduction in […] 18:2 content in BALF at 30 mg/kg, po administered bid with 7.5 hrs interval between 2 doses for 21 days measured 2 hrs post last dose on day 21 by LC-MS/MS analysis relative to control; assay type: functional, organism-based
Summary of the method: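 BLM model as above (intranasal 30 μg/50 μL, 21 days oral twice-daily dosing in PEG 200/0.5% MC), satellite groups. Bronchoalveolar lavage with two 0.5 mL ice-cold saline instillations, 2 h after a 30 mg/kg dose. LPA 18:2 by LC−MS/MS; PBS n = 9, BLM-vehicle n = 6, treated n = 7; mean ± SEM, one-way ANOVA with Dunnett's test.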

Mus musculus [21] = test: In vivo inhibition of ATX in C57BL/6Rj mouse assessed as time for maximum reduction in LPA 18:2 at 30 mg/kg administered as single dose via oral gavage by LC-MS/MS analysis; assay type: functional; summary of the method: as §2
[22] = Plasma concentration in C57BL/6Rj mouse at 30 mg/kg administered as single dose via oral gavage after 24 hrs by LC-MS/MS analysis; assay type: ADME, organism-based; summary of the method: as §1
[23] = Apparent terminal half life in C57BL/6Rj mouse at 30 mg/kg administered as single dose via oral gavage up to 24 hrs by LC-MS/MS analysis; assay type: ADME, organism-based; settings: in vivo, read-out: betat1/2(app) (converted); summary of the method: as §1
Mus musculus [24] = test: Anti-fibrotic activity in BML-induced pulmonary fibrosis C57BL/6 mouse model assessed as reduction in fibrous area with severe distortion of lung structure at 10 to 30 mg/kg, po administered bid with 7.5 hrs interval between 2 doses for 21 days relative to control; assay type: functional, organism-based; summary of the method: as §3
[25] = Tmax in C57BL/6Rj mouse at 30 mg/kg administered as single dose via oral gavage up to 24 hrs by LC-MS/MS analysis; assay type: ADME, organism-based; settings: in vivo
Summary of the method: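 Female C57BL/6Rj mice, 4−5 weeks old, given one oral gavage in PEG 200/MC 0.5% (25/75, v/v) at 3 mg/mL; fasted. Intracardiac blood under isoflurane at 1, 3, 6 and 24 h, Li-heparin. Methanol precipitation, LC−MS/MS against eight-level calibration, LLOQ 4 ng/mL. Plasma levels averaged over three mice; noncompartmental analysis for tmax.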

[26] = Oral bioavailability in rat at 5 mg/kg; assay type: ADME, organism-based; settings: in vivo
Mus musculus [27] = test: Dose normalized AUC (0 to 24 hrs) in C57BL/6Rj mouse at 30 mg/kg administered as single dose via oral gavage by LC-MS/MS analysis; assay type: ADME, organism-based; settings: in vivo; summary of the method: as §1

CCc1nc2c(C)cc(N3CCN(CC(=O)N4CC(O)C4)CC3)cn2c1N(C)c1nc(-c2ccc(F)cc2)c(C#N)s1 [ZIRITAXESTAT]
Cmax [1]: 21400 ng/mL
AUC/dose (Mus musculus [2]): 2079 ng·h/mL/mg/kg
Tmax [3]: 3 h
Activity (Mus musculus [4]): Active
IC50 (Autotaxin [5]): 542 nM
AUC(0-t) at 24 h [6]: 20800 ng·h/mL
bioavailability [7]: 29%
fraction unbound [8]: < 0.01
concentration at 24 h [9]: 1 ng/mL
Cmax [10]: 4360 ng/mL
Cmax/dose (Mus musculus [11]): 712 ng/mL/(mg/kg)
Time (Mus musculus [12]): 3 h
concentration at 24 h [13]: 4 ng/mL
Activity (Mus musculus [14]): Active
Cmax/dose (Mus musculus [15]): 358 ng/mL/(mg/kg)
half-life [16]: 2.21 h
inhibition in vivo at 30 mg/kg (Mus musculus [17]): 95.2%
fraction unbound [18]: < 0.01
IC50 (Autotaxin [19]): 418 nM
Activity (Mus musculus [20]): Active
Time (Mus musculus [21]): 3 h
concentration at 24 h [22]: 295 ng/mL
half-life [23]: 3.79 h
Activity (Mus musculus [24]): Active
Tmax [25]: 1 h
bioavailability [26]: 37%
AUC/dose (Mus musculus [27]): 3374 ng·h/mL/mg/kg
